# proKLK7 act – proKLK7 (human) activation, primary screen. P49862. purified proKLK7, EDANS-DABCYL substrate fluorescence; 100% is mature enzyme control, 0% vehicle. activation, % at 7 µM. 370,000 tested, 0.9% active. AID 652039;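 active = activation above the mean of all tested compounds plus 3 SD, computed per campaign excluding outliers beyond control limits, cut at about 13% in these data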
# DDE Tn6 FP inh – DD(E)-Tn6 binding inhibition, primary FP screen; Fibrin DD(E) TRITC-Tn6 fluorescence polarization displacement; inhibition, % at 8.3 µM; 370,000 tested, 0.21% active; AID 720509;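 active = inhibition above a per-campaign cutoff: mean of compounds within control limits plus 3 SD, cut at about 15% in these data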
# PLCb3 inh – blocks human PLC-beta3 enzyme activity; Q01970; inhibition, % at 12.2 µM; AID 720704; 370,000 tested, 0.18% active; Purified PLC-beta3, fluorogenic substrate, fluorescence; in the data active = inhibition above about 11%
# NRP1-CendR mod – modulators of CendR peptide binding to human neuropilin-1 | inhibition, % at 25 µM | O14786 | FAM-RPARPAR peptide binding to NRP-1, fluorescence polarization | 360,000 tested, 0.85% active | AID 602438;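 active = inhibition or corrected inhibition above about 18%, plus a signal ratio from 0.5 to 1.5, limit read from the data, passing the limit was not always enough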
# Target sequence (O14786 whole entry, looked up): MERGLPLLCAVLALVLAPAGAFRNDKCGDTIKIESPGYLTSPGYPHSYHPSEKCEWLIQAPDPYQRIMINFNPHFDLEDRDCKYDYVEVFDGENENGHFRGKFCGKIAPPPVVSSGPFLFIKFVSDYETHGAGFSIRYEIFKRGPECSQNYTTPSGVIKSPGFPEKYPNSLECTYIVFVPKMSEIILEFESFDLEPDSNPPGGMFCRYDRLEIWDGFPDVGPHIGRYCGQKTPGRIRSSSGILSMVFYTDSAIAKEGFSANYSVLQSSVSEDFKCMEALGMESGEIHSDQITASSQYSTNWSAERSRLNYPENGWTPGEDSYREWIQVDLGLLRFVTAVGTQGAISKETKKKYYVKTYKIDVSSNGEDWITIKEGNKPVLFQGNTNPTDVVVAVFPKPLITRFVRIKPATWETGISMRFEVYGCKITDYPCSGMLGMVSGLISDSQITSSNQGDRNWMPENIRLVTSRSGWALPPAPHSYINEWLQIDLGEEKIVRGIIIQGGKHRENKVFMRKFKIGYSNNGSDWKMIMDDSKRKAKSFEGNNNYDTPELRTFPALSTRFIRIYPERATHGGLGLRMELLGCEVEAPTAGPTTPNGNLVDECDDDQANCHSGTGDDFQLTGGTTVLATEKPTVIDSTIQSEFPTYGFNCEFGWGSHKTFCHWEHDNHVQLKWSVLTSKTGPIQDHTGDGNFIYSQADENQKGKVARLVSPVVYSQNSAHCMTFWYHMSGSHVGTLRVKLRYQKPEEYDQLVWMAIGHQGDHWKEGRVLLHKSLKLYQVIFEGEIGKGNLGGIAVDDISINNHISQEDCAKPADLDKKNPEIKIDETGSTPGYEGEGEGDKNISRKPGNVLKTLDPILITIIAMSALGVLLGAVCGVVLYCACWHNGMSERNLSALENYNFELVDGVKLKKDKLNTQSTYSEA
# Tn7 DDE FP – disrupts Tn7 cyclic peptide binding to fibrin D-Dimer-E complex; P02675; FP displacement of FITC-Tn7 peptide from fibrin DD(E); 0% = median of compound wells per plate; inhibition, % at 8.3 µM; 370,000 tested, 0.13% active;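 active = inhibition above the mean of compounds falling within the control limits plus 3 SD of them, cut at about 14% in these data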
#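 assay system = human clot-derived fibrin DD(E) complex | quantity = Fibrin-DD(E) at 2 µM final | timing = 10 min preincubation, 3 h with tracer, room temperature | signal = fluorescence polarization | measure = percent inhibition | benchmarks = high control wells with 10 µM unlabelled Aha-Tn7 peptide (full inhibition) | replicates = singlicate testing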
# PLC-gamma1 inh – blocks human PLC-gamma1 enzyme activity; inhibition, % at 12.2 µM; purified PLC-gamma1, fluorogenic substrate, fluorescence; 370,000 tested, 0.84% active; AID 720700; in the data active = inhibition above about 9.5%
# KLK7 act conf – proKLK7 activation, confirmation; shares compounds with proKLK7 act; purified proKLK7, EDANS-DABCYL substrate fluorescence; scaled: vehicle 0, mature enzyme 100; activation, % at 7 µM; 3,200 tested, 68% active;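 active = activation, as change over the incubation, above the mean of all tested compounds plus 3 SD, cut at about 13% in these data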
# EDANS interfere – fluorescence interference counter-screen for KLK7 activators; activation, % at 7 µM; AID 686952; EDANS-DABCYL substrate fluorescence interference, no enzyme, 4 h; solvent 0%, active enzyme control 100%; 3,200 tested, 80% active; shares compounds with proKLK7 act;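 active = activation above the all-compound mean plus 3 SD, ignoring values outside control-based bounds, cut at about 4.8% in these data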;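 also: value is the 4 h activation minus the activation read at time zero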
# EDANS interf – optically interferes with EDANS-DABCYL fluorescence, kallikrein-7 activator counter-screen; 250 tested, 20% active; EC50, µM; AID 720493; EDANS-DABCYL peptide fluorescence interference, no enzyme; shares compounds with proKLK7 act;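 active = compounds that raise the fluorescence signal in this interference counterscreen, with EC50 at or below 10 µM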;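 also: intact quenched peptide substrate alone read at 355 nm excitation and 520 nm emission; signal is fluorescence gain from T0 to T4 after four hours at room temperature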
# A number is an active result; i = inactive; nt = not tested or not shown. The list is not random: actives were taken first. Their share in the collection is about 3%.
SMILES,proKLK7 act,DDE Tn6 FP inh,PLCb3 inh,NRP1-CendR mod,Tn7 DDE FP,PLC-gamma1 inh,KLK7 act conf,EDANS interfere,others
COc1c2c(cc3c1c(=O)c1ccccc1n3C)OCO2,45,i,i,nt,i,i,56,77,
CC1CCN(C(=O)CN2c3cccc4cccc(c34)S2(=O)=O)CC1,18,i,i,i,i,i,i,7.1,
Cn1c(=O)cc(OCCCC(=O)Nc2cc(-c3cn[nH]c3)ccn2)c2ccccc21,nt,i,i,nt,i,i,nt,nt,
CCOc1cc(N2CCOCC2)c(OCC)cc1NC(=O)c1ccccc1,i,i,i,i,i,i,nt,nt,
COc1cccc(NC(=O)NC2CCCCN(Cc3ccc(C)cc3)C2=O)c1 (configuration not stated),i,i,i,nt,i,i,nt,nt,
Nc1nc2ccc(Cl)cc2cc1C(=O)NCCCN1CCOCC1,19,i,i,i,i,i,15,12,EDANS interf=i
Cc1cccc(N2CCN(C(=O)c3cc(S(=O)(=O)N(C)C)ccc3Cl)CC2)c1C,nt,i,i,nt,i,i,nt,nt,
COC(=O)/C(=C/Nc1ccccc1)[N+](=O)[O-],i,i,i,i,i,i,nt,nt,
COc1cc(C(=O)Nc2cccc(-c3cn4cccnc4n3)c2)cc(OC)c1OC,30,i,i,i,i,i,i,i,
Cc1ccc(S(=O)(=O)NC(C(=O)Oc2ccc3c(C(F)(F)F)cc(=O)oc3c2)c2ccccc2)cc1 (configuration not stated),48,i,i,i,i,i,55,73,
O=S1(=O)c2c(cccc2N2CCSCC2)Oc2ccccc2CN1Cc1cn(Cc2ccc(C(F)(F)F)cc2)nn1,i,i,i,nt,i,i,nt,nt,
COc1ccc(C2C(C(=O)N3CCOCC3)=C(C)NC3=C2C(=O)CC(C)(C)C3)c(OC)c1 (configuration not stated),18,i,i,i,i,i,31,20,EDANS interf=i
O=C1c2cccc3cccc(c23)C(=O)N1c1ccccc1Cl,46,i,i,i,i,i,26,22,
COC(=O)C1=CNC=C(C(=O)OC)C1c1ccc(Cl)cc1,14,i,i,i,i,i,81,80,
O=C(COC(=O)c1ccc(S(=O)(=O)N2CCOCC2)cc1)NCc1ccccc1,i,i,i,i,i,i,nt,nt,
CC[C@@H](NS(=O)(=O)c1ccc(C)cc1)C(=O)Oc1ccc2c3c(c(=O)oc2c1)CCC3,241,i,i,i,i,i,534,473,
COc1ccc(-c2cc(C(=O)Nc3ccc(C(N)=O)cc3)c3ccccc3n2)cc1OC,18,i,i,i,i,i,i,i,
COc1cc2c(cc1OC)CN(C(=O)CSc1n[nH]c(N)n1)CC2,18,i,i,i,i,i,i,i,
O=C(Oc1ccc(C(=S)N2CCOCC2)cc1)c1ccc(Br)cc1,i,i,i,i,i,i,nt,nt,
